The source made the active and inactive calls. The rule behind the calls is not given here.
How the values were obtained:
[1] = Stability in human plasma assessed as parent compound remaining after 30 mins by LC-MS/MS analysis; format: ADME, cell-free; conditions: read-out: Stabilty
Mus musculus [2] = assay: (§1) Neuroprotective activity in MPTP-induced C57BL/6 mouse model of Parkinson's disease assessed as reduction in time to climb down at 30 mg/kg, po pretreated for 1 day followed by MPTP challenge and subsequent compound dosing for 2 days measured 6 days post MPTP challenge by vertical grid test; format: functional, organism-based; conditions: time 7.0 day
Method in brief: (§2)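 Male C57BL/6 mice, 10 weeks old, 23–26 g, n = 10 per group. Dosed 30 mg/kg p.o. for 3 consecutive days in 10% N-methyl-2-pyrrolidone/20% Tween-80 in water. On day 2, MPTP-HCl 20 mg/kg i.p. given four times at 2 h intervals. Coat-hanger (scored 1–5, test done twice) and vertical grid tests run 6 days after MPTP. Brains taken next day for anti-TH immunohistochemistry (1:1000, DAB).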

CYP2D6 = CYP2D6 (Homo sapiens, UniProt P10635); assay: Inhibition of CYP2D6 (unknown origin) assessed as residual activity; format: ADME
[3] = molecular target: T1, Nuclear factor erythroid 2-related factor 2 (Mus musculus) (UniProt Q60795); assay: Activation of Nrf2 in mouse BV-2 cells assessed as increase in GCLM expression at 10 uM after 6 hrs by Western blot analysis relative to control; format: cell-based; conditions: filed as activator
T1 sequence (whole entry): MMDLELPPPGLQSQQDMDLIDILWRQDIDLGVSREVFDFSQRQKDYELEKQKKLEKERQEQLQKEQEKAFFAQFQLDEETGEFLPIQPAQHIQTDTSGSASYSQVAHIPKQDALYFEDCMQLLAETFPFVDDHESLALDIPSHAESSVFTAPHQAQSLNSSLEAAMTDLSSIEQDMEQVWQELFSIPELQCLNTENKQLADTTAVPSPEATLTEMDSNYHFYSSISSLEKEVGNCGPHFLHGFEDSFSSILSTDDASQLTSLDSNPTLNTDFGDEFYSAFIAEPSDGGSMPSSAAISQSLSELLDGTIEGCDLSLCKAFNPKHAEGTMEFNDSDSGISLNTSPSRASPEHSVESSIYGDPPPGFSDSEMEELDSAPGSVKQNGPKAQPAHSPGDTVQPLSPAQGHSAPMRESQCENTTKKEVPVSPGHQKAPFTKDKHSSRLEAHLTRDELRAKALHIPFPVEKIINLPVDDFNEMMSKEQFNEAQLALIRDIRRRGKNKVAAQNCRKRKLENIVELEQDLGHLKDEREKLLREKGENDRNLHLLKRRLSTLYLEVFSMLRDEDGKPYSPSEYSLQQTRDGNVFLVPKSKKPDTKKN
Method in brief: (§3)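 BV-2 microglia grown in RPMI-1640 with 10% FBS, penicillin-streptomycin and 2 mM L-glutamine at 37 °C, 5% CO2. Cells exposed to a range of concentrations for 6 h, then HO-1, GCLC, GCLM and SOD1 protein measured by Western blot. Band intensity normalized to β-actin and given as fold of vehicle control. Mean ± SEM, n = 3, three separate experiments.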

[4] = molecular target: T1, Nuclear factor erythroid 2-related factor 2 (Mus musculus); assay: Activation of Nrf2 in mouse BV-2 cells assessed as increase in GCLC expression after 6 hrs by Western blot analysis; format: cell-based; conditions: filed as activator, dose 0.02-10 µM; method in brief: as §3
[5] = Cytotoxicity against mouse BV-2 cells assessed cell viability at 10 uM measured after 6 hrs by Ez-cytox reagent based assay relative to control; conditions: read-out: Activity
[6] = molecular target: T1, Nuclear factor erythroid 2-related factor 2 (Mus musculus); assay: Activation of Nrf2 in mouse BV-2 cells assessed as increase in Gclc mRNA expression at 1 uM after 6 hrs by RT-qPCR analysis relative to control; format: cell-based; conditions: filed as activator
Method in brief: (§4)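 BV-2 cells exposed to a range of concentrations for 6 h. Ho1, Gclc, Gclm and Sod1 mRNA quantified by RT-qPCR and expressed relative to vehicle-treated control. Mean ± SEM, n = 3; Student's t-test.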

[7] = Cytotoxicity against mouse BV-2 cells assessed cell viability at 3 uM measured after 6 hrs by Ez-cytox reagent based assay relative to control; conditions: read-out: Activity
Method in brief: (§5)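 BV-2 cells (1.0 × 10⁴/well) grown 24 h at 37 °C, 5% CO2, then treated 6 h at […]. Viability expressed as percent of control.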

[8] = molecular target: T1, Nuclear factor erythroid 2-related factor 2 (Mus musculus); assay: Activation of Nrf2 in mouse BV-2 cells assessed as increase in GCLC expression at 10 uM after 6 hrs by Western blot analysis relative to control; format: cell-based; conditions: filed as activator; method in brief: as §3
[9] = molecular target: T1, Nuclear factor erythroid 2-related factor 2 (Mus musculus); assay: Activation of Nrf2 in mouse BV-2 cells assessed as increase in HO1 expression at 10 uM after 6 hrs by Western blot analysis relative to control; format: cell-based; conditions: filed as activator; method in brief: as §3
Mus musculus [10] = assay: as §1, with “tyrosine hydroxylase-positive cell loss” for “time to climb down”, “post-MPTP” for “post MPTP”, “immunohistochemistry analysis relative to control” for “vertical grid test”; format: functional; design: scale not given: the % may be the effect or the level left; conditions: time 7 day; method in brief: as §2
[11] = molecular target: T1, Nuclear factor erythroid 2-related factor 2 (Mus musculus); assay: Activation of Nrf2 in mouse BV-2 cells assessed as increase in Sod1 mRNA expression at 1 uM after 6 hrs by RT-qPCR analysis relative to control; format: cell-based; conditions: filed as activator; method in brief: as §4
CYP2C9 = CYP2C9 (Homo sapiens, UniProt P11712); assay: Inhibition of CYP2C9 (unknown origin) assessed as residual activity; format: ADME
BV-2 [12] = assay: Inhibition of nitric oxide production in LPS-stimulated mouse BV-2 cells harboring Nrf2 siRNA at 100 nM cotreated with LPS for 24 hrs by griess assay
Mus musculus [13] = assay: as §1, with “ability” for “reduction in time”, “to pull and” for “to”, “to the top of the hanger” for “down”, “coat-hanger” for “vertical grid”; format: functional, organism-based; conditions: time 7.0 day; method in brief: as §2
[14] = molecular target: T1, Nuclear factor erythroid 2-related factor 2 (Mus musculus); assay: Activation of Nrf2 in mouse BV-2 cells assessed as increase in SOD1 expression after 6 hrs by Western blot analysis; format: cell-based; conditions: filed as activator, dose 0.02-10 µM; method in brief: as §3
BV-2 [15] = assay: Antiinflammatory activity in mouse BV-2 cells assessed as inhibition of LPS-induced IL6 production preincubated for 6 hrs followed by LPS stimulation and measured after 24 hrs by ELISA; format: functional, cell-based; conditions: dose 0.02-2 µM, time 30.0 hrs
Method in brief: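 BV-2 cells seeded in 12-well plates and pretreated 6 h with compound at […]. LPS then added for 24 h. TNF-α and IL-6 released into the medium quantified by ELISA. Mean ± SEM, n = 3, three separate experiments.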

[16] = Cytotoxicity against mouse BV-2 cells assessed cell viability at 0.1 uM measured after 6 hrs by Ez-cytox reagent based assay relative to control; conditions: read-out: Activity; method in brief: as §5
CYP3A4 = CYP3A4 (Homo sapiens, UniProt P08684); assay: Inhibition of CYP3A4 (unknown origin) assessed as residual activity; format: ADME
[17] = molecular target: T1, Nuclear factor erythroid 2-related factor 2 (Mus musculus); assay: Activation of Nrf2 in mouse BV-2 cells assessed as increase in Gclm mRNA expression at 1 uM after 6 hrs by RT-qPCR analysis relative to control; format: cell-based; conditions: filed as activator; method in brief: as §4
[18] = molecular target: T1, Nuclear factor erythroid 2-related factor 2 (Mus musculus); assay: Activation of Nrf2 in mouse BV-2 cells assessed as increase in nuclear Nrf2 levels at 0.5 uM after 6 hrs by Western blot analysis relative to control; format: cell-based; conditions: filed as activator
[19] = molecular target: T1, Nuclear factor erythroid 2-related factor 2 (Mus musculus); assay: Activation of Nrf2 in mouse BV-2 cells assessed as increase in SOD1 expression at 10 uM after 6 hrs by Western blot analysis relative to control; format: cell-based; conditions: filed as activator; method in brief: as §3
CYP2C19 = CYP2C19 (Homo sapiens, UniProt P33261); assay: Inhibition of CYP2C19 (unknown origin) assessed as residual activity; format: ADME
CYP2C19, sequence (P33261 whole entry): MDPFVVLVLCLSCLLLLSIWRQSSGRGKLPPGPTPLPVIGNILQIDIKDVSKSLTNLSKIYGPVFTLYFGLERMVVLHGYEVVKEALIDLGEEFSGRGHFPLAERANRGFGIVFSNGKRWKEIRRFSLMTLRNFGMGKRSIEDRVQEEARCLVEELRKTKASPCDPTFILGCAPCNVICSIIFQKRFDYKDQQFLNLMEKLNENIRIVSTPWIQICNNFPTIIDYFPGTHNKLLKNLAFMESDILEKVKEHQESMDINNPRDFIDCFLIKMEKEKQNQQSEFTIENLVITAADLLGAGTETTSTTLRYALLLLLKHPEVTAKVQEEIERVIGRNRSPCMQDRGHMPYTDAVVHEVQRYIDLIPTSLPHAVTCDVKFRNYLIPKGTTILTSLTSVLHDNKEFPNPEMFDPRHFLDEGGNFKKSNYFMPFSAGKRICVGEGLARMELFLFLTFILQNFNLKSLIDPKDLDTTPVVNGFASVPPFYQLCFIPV

CYP2C9, sequence (P11712 whole entry): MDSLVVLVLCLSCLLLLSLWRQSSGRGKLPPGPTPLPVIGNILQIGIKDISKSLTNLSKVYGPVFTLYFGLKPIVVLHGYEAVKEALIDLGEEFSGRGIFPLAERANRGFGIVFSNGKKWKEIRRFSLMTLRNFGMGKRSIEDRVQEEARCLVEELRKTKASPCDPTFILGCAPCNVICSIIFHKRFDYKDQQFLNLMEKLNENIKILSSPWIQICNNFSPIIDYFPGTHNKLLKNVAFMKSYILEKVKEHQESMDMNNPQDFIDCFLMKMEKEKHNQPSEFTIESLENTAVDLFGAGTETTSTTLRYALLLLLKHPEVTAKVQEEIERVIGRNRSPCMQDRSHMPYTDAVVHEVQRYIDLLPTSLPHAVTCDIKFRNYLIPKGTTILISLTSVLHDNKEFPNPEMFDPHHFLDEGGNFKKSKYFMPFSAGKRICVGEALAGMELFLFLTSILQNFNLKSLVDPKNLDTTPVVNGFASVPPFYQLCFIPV
CYP3A4, sequence (P08684 whole entry): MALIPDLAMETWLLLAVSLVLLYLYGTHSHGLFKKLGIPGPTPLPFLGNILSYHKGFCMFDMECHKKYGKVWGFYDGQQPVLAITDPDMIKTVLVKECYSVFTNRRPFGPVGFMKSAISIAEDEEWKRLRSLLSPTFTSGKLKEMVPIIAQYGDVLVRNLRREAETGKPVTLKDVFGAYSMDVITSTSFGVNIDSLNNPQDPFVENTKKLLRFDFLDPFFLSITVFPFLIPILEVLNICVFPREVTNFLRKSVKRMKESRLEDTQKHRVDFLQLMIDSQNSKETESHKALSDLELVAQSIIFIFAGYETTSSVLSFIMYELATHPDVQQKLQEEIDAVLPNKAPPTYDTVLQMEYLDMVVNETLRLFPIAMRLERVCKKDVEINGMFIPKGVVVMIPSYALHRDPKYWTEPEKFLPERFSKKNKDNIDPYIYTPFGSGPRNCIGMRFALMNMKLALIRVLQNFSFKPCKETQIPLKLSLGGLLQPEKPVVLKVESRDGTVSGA
CYP2D6, sequence (P10635 whole entry): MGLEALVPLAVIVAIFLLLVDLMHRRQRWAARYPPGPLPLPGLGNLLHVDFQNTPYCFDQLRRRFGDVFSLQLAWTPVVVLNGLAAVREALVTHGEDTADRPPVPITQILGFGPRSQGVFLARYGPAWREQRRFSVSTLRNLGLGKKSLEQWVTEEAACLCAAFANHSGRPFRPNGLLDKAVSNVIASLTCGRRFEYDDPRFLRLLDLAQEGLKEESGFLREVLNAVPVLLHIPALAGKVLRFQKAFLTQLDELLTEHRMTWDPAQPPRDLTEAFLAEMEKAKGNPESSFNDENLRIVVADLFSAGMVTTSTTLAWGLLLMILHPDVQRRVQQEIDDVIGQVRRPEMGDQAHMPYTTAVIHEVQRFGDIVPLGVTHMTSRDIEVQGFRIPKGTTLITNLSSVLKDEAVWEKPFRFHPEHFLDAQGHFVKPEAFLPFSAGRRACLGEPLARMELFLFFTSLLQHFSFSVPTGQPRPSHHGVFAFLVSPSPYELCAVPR

remaining at 0.5 h [1]: 97%
activity (CYP2D6): 88%
fold change (FC) [3]: 26.1
Activity [4]: Dose-dependent effect
fold change (FC) [6]: 2.6
fold change (FC) [8]: 8.5
fold change (FC) [9]: 17.6
fold change (FC) [11]: 2.5
activity (CYP2C9): 69.1%
Activity [14]: Dose-dependent effect
activity (CYP3A4): 91.2%
fold change (FC) [17]: 6.9
fold change (FC) [18]: 11
fold change (FC) [19]: 6.6
activity (CYP2C19): 27.8%
SMILES: O=S(=O)(/C=C/c1ncccc1Cl)c1ccccc1Cl
Activity (Mus musculus [2]): Active
viability at 6 h, 10 µM [5]: 100%
viability at 6 h, 3 µM [7]: 92.4%
activity (Mus musculus [10]): 65%
inhibition (BV-2 [12]): inactive
Activity (Mus musculus [13]): Active
inhibition (BV-2 [15]): Dose-dependent effect
viability at 6 h, 0.1 µM [16]: 100%
